Assay outcomes (PubChem BioAssay)
The list is not random: actives were taken first. Their share in the collection is about 4.7%.
IMP-1 inh: inhibitors of Pseudomonas aeruginosa IMP-1 metallo-beta-lactamase. purified IMP-1, nitrocefin hydrolysis, epi-absorbance fluorescence. inhibition, % at 5.6 µM. hit rate 0.45% among 290,000. AID 1556;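 active = inhibition above the mean plus 3 SD of all compounds in the same screening run, cut at about 4.5% in these data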
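System: Purified IMP-1 | Read-out basis: Percent enzyme inhibition | Controls: IMP-1 with DMSO as 0%, enzyme-free DMSO as 100% | Replicates: One well per compound | Doses: 5.6 µM nominal single concentration | Detection: Epi-absorbance fluorescence, 480 nm excitation, 530 nm emission | Incubation: 25 °C, 15 min preincubation, 25 min reaction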
Mdm2 MdmX PPI: inhibitors of human Mdm2/MdmX interaction | SaOS-2 split-luciferase Mdm2/MdmX complementation, luminescence | inhibition, % at 8 µM | hit rate 3% among 330,000;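 active = inhibition of at least 50% at 8 µM in the primary screen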
Target sequence (O15151 whole entry, looked up): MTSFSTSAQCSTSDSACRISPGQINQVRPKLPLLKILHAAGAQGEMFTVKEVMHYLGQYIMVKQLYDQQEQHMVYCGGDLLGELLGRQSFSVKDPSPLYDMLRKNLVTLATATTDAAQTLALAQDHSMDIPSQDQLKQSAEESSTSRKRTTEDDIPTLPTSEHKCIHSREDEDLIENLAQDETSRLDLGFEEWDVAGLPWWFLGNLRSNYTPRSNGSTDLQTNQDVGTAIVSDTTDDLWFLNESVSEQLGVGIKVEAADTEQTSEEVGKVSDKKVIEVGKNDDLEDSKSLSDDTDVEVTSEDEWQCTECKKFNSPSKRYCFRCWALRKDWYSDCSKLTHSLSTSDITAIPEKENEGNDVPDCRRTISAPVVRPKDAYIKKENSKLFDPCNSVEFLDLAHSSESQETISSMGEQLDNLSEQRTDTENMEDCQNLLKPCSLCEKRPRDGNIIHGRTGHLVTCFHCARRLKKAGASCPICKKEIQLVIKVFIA
Target sequence (Q00987 whole entry, looked up): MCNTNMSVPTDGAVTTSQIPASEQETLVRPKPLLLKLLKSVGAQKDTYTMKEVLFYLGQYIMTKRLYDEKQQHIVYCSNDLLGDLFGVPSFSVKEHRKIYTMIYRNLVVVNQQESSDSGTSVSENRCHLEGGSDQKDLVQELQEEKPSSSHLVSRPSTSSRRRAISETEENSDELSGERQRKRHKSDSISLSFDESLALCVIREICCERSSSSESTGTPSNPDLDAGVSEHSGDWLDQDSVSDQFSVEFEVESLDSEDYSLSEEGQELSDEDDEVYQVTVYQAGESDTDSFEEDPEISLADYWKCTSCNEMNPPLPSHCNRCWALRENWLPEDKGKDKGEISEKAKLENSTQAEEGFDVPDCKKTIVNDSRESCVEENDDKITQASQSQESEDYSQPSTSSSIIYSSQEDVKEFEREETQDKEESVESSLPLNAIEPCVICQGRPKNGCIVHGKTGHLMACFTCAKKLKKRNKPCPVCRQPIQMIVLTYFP
Jurkat NFkB inh: inhibitors of the PMA/ionomycin-induced NF-kB reporter in Jurkat cells; PMA/ionomycin-induced NF-kB luciferase reporter, luminescence; inhibition, % at 4 µM; hit rate 0.53% among 330,000; in the data active = inhibition above about 50%
aSyn UTR inh: 5' untranslated region of α-synuclein, MLPCN primary screen; alpha-synuclein 5'UTR reporter, inhibitor activity; inhibition, % (tested at 7.5 µM); hit rate 0.82% among 300,000; AID 1813; in the data active = inhibition above about 60%;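 note: H4 neuroglioblastoma cells stably carrying SNCA 5'UTR luciferase fusion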
VIM-2 inh: blocks Pseudomonas aeruginosa VIM-2 metallo-beta-lactamase; purified VIM-2, nitrocefin hydrolysis, epi-absorbance fluorescence; inhibition, % at 5.6 µM; hit rate 0.89% among 290,000; AID 1527;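 active = inhibition above the mean of all tested compounds plus 3 SD, cutoff set per screening run, cut at about 7.5% in these data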;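 note: red hydrolysis product quenches plate fluorescence so inhibitors raise well fluorescence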
697 NFkB inh: lowers PMA/ionomycin-induced NF-kB signal in 697 B cells; inhibition, % at 4 µM; hit rate 0.33% among 330,000; AID 435022; 697 B-cell NF-kB luciferase reporter, 16 h; in the data active = inhibition above about 35%
Each line names hits and unclear results; the compound was inactive in the other large screens.

CCN(CC(=O)NCc1ccc(F)cc1)C(=O)C(C)Oc1cccc(Cl)c1 (stereo unspecified)	none (no result: IMP-1 inh, aSyn UTR inh, VIM-2 inh)
CC12CN(C(=S)Nc3ccccc3)CC(C)(CN(C(=S)Nc3ccccc3)C1)C2=O	none
O=C(CSc1cccc2cccnc12)OCC(=O)c1ccc(Br)cc1	IMP-1 inh 5.3
Cn1c(=O)c(NC2CCCCC2)c2c3c(cccc31)C(=O)c1ccccc1-2	IMP-1 inh 5.9 (no result: aSyn UTR inh)
COc1ccc(C(=O)N[C@H](C(=O)Nc2nc3ccccc3[nH]2)C(C)C)cc1	aSyn UTR inh 106.1
COc1ccc(NC(=O)CSc2ccccc2)c(OC)c1	none
COc1cc2c(cc1OC)C(c1ccccc1)CC2=O (stereo unspecified)	IMP-1 inh 10.0
Cc1ccccc1Cn1c(C)cc(C)c(C#N)c1=O	IMP-1 inh 4.5
COc1cccc(/C=N\NS(=O)(=O)c2ccccc2)c1OC	none
CCN1CCN(Cc2c(O)ccc3c2O/C(=C\C=C\c2ccccc2OC)C3=O)CC1	IMP-1 inh 27.6
O=C(C/C=N\OCc1c(Cl)cccc1Cl)Oc1ccc(Cl)cc1Cl	IMP-1 inh 12
C#CCOc1ccc(C2C3=C(COC3=O)Nc3cc4c(cc32)OCO4)cc1OC (stereo unspecified)	aSyn UTR inh 132 (no result: Mdm2 MdmX PPI, Jurkat NFkB inh, 697 NFkB inh)
COC(=O)C1=C(Nc2ccccc2NC(=O)CCCC(=O)O)CSC1	IMP-1 inh 4.5
[2H]C(CCOS(N)(=O)=O)c1ccc(C(C)(C)C)cc1 (stereo unspecified)	aSyn UTR inh 80
CCCCCc1ccc(-c2ccc(/C=C/C(=O)O)cc2)nc1	aSyn UTR inh 79.2
COc1ccc(O)c(-c2cc(-c3cccc(Br)c3)n[nH]2)c1	none
COc1ccc(-c2n(CC(=O)OC3CC(C)CCC3C(C)C)c3ccccc3[n+]2C)cc1 (stereo unspecified)	aSyn UTR inh 101.4 (no result: Mdm2 MdmX PPI, Jurkat NFkB inh, 697 NFkB inh)
COCCCNC(=S)NNC(=O)c1csc(C)n1	IMP-1 inh 8.7
CC(O)c1nc2ccccc2n1CCCCOc1ccccc1 (stereo unspecified)	IMP-1 inh 37.6
CCc1cc2c(COC(=O)c3cccc(NS(C)(=O)=O)c3)cc(=O)oc2cc1O	none
Cc1cc(SCC(=O)N/N=C/c2ccc(O)c(O)c2O)c(C)cc1Br	aSyn UTR inh 68
CN(C)c1ccc(CNc2nc3ccccc3s2)cc1	aSyn UTR inh 80
NC(=O)CC(NC(=O)Cc1ccc(Br)cc1)c1ccc(NCCc2cccc(F)c2)c([N+](=O)[O-])c1 (stereo unspecified)	none (no result: IMP-1 inh, VIM-2 inh)
CCc1nn2cc(-c3ccccc3)nc2s1	aSyn UTR inh 80
Cn1c(SCC(=O)NCCc2ccccc2)nnc1-c1ccco1	none
Cc1ccccc1CN1CCN(Cc2cc(=O)c3ccccc3[nH]2)CC1CCO (stereo unspecified)	IMP-1 inh 8.3
Cc1cc(NC(=O)CN2C(=O)NC3(CCCCC3)C2=O)ccc1N1CCCC1	none (no result: IMP-1 inh, aSyn UTR inh, VIM-2 inh)
Cc1cccc(-n2c(C)n[nH]c2=S)c1	VIM-2 inh 8.0
CCOC(=O)C1(CCCc2ccccc2)CCN(C(=O)C2=C(C)OCCO2)CC1	none (no result: Mdm2 MdmX PPI, Jurkat NFkB inh, 697 NFkB inh)
CN(Cc1ccccc1)C(=O)C1CCN(S(=O)(=O)c2ccc3nc4c(c(C(=O)O)c3c2)CCCC4)CC1	IMP-1 inh 5.5
C[C@H]1CN([C@@H](C)CO)C(=O)c2cccc(NS(=O)(=O)c3ccc(F)cc3)c2O[C@H]1CN(C)S(=O)(=O)c1cn(C)cn1	none (no result: IMP-1 inh, aSyn UTR inh, VIM-2 inh)
CCOC(=O)c1c(N)sc2c1CCSC2	IMP-1 inh 14
CCCc1cc(-n2cnc3ccccc32)n2c(nc3ccccc32)c1C#N	none
CC1=NNC(=O)C1Cc1ccc(F)cc1 (stereo unspecified)	VIM-2 inh 8.4
O=C(Nc1ccc(Cl)c(C(F)(F)F)c1)C1CCCN(S(=O)(=O)c2cnc[nH]2)C1 (stereo unspecified)	IMP-1 inh 6.6
CCCCN(C)C(=O)C1CCCN(S(=O)(=O)c2ccc3c(c2)oc(=O)n3C)C1 (stereo unspecified)	none
COc1ccc(-c2nnc(NC(=O)c3ccc4c(c3)OCCO4)o2)cc1	aSyn UTR inh 105
Cc1cc(C)n2c3c(c(C#N)c2n1)CCCC3	VIM-2 inh 7.7
C(=N\Nc1ccc2nncn2n1)/c1ccccn1	aSyn UTR inh 67
O=C(CNCCC1=CCCCC1)Nc1ccccc1N1CCCCC1	none
Cc1ccc(C(=O)NCC(=O)OCn2nnc3ccccc3c2=O)cc1	none (no result: IMP-1 inh, aSyn UTR inh, VIM-2 inh)
COCCn1c(C)cc(C(=O)CSc2cc(C)c3ccccc3n2)c1C	IMP-1 inh 5.7
Cc1ncsc1CCSc1nc2ccccc2c(=O)n1C	VIM-2 inh 21
CCc1ccccc1N1C(=O)C2C3C=CC(CC3)C2C1=O (stereo unspecified)	none
O=C(CCl)Nc1ccc(N2CCCCCC2)cc1	none
CC1=C(C(=O)O)N2C(=O)C(NC(=O)c3ccn(C)n3)C2SC1 (stereo unspecified)	none
Cc1ccccc1NS(=O)(=O)c1ccc2[nH]cc(C(=O)N(C)Cc3ccco3)c(=O)c2c1	IMP-1 inh 4.5
COc1ccc(OC)c(/C=C2\SC(=S)N(C(C(=O)O)c3ccccc3)C2=O)c1 (stereo unspecified)	IMP-1 inh 4.8
Cc1ccc(NC2CCCN(C(=O)c3ccc(F)cc3)C2)cc1C (stereo unspecified)	none
CCOc1ccc(-c2n[nH]c(=S)n2Cc2ccccc2)cc1	none
COc1ccc(C/C(N)=N/OC(=O)C(c2ccccc2)c2ccccc2)cc1OC	none
COc1ccc(C(C)(C)C)cc1NC(=O)COC(=O)CSCc1c(C)noc1C	none (no result: IMP-1 inh, aSyn UTR inh, VIM-2 inh)
CCN(CC(=O)Nc1cccc(C#N)c1)CC(=O)Nc1cccc(OC)c1	none
CN(c1ccc(OCC(=O)NC2CCC(O)CC2)cc1)S(=O)(=O)c1ccc(Cl)cc1 (stereo unspecified)	none (no result: IMP-1 inh, aSyn UTR inh, VIM-2 inh)
Cc1ccnc(NC(=O)c2cc3ccccc3o2)c1	aSyn UTR inh 97 (no result: IMP-1 inh, VIM-2 inh)
CSc1ccccc1OCc1cc(C(=O)NCCc2nc(C)cc(C)n2)no1	none
Cc1ccc(OCCCCn2cnc3ccccc32)c(C)c1	IMP-1 inh 6.6
CC(=O)Nc1ccc2oc(-c3ccccc3)nc2c1	none
CCn1c(=O)c2sccc2n2c(CCCC(=O)NC3CCN(Cc4ccccc4)CC3)nnc12	VIM-2 inh 8.0
Cc1ccc(CCNC(=O)C2CCCN(S(=O)(=O)c3cnc[nH]3)C2)cc1 (stereo unspecified)	IMP-1 inh 4.8
COc1ccc(NC(=O)NCc2cccnc2)c(OC)c1	IMP-1 inh 16
O=C(O)CCN1C(=O)/C(=C2\C(=O)N(Cc3ccc(F)cc3)c3ccccc32)SC1=S	IMP-1 inh 51
CCOc1ccc(-c2cc(C(=O)N3CCN(c4ccccn4)CC3)c3ccccc3n2)cc1	none
Cc1ccc(C(=O)CN(CCCC(N)=O)C(=O)c2ccncc2)cc1	none (no result: IMP-1 inh, aSyn UTR inh, VIM-2 inh)
CCOc1ccc(C(=O)Nc2cc(C)ccn2)cc1	aSyn UTR inh 65
CN(c1ccccc1)S(=O)(=O)c1ccc(NC(=O)c2ccccc2)cc1	none
O=C(NCCO)c1cccc2c1C(=O)c1ccccc1-2	VIM-2 inh 7.9
